Entries after “also recorded” stand apart in the source; their conditions may differ. Where two headings read alike, the source gives them in different places.
Tests used:
[1] = tested on: mouse brain membrane SH enzymes; format: biochemical; conditions: FP-Rh; for Off-targets (10 μM): 10 μM compound; for Off-targets (1 μM): 1 μM compound
How it was run: (§1)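 Mouse brain membrane fraction was prepared by Dounce homogenisation in PBS pH 7.5, a 1,400 × g spin, then a 100,000 × g pellet (45 min). Membranes at 1 mg/mL were preincubated with test compound for 30 min at 37 °C, then labelled with FP-rhodamine (1 μM final, 30 min, 37 °C). Samples were quenched in SDS-PAGE loading buffer, run on 10% SDS-PAGE and scanned for in-gel fluorescence.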

[2] = biological target: T1, ABHD6 (Mus musculus, UniProt Q8R2Y0); assay: in vivo ABHD6 inhibition in mouse brain, gel-based competitive ABPP; conditions: for brain ABHD6 inhibition: 1 mg kg^-1 (20: all doses tested, 0.1-1 mg kg^-1)
T1 sequence (Q8R2Y0 1-336): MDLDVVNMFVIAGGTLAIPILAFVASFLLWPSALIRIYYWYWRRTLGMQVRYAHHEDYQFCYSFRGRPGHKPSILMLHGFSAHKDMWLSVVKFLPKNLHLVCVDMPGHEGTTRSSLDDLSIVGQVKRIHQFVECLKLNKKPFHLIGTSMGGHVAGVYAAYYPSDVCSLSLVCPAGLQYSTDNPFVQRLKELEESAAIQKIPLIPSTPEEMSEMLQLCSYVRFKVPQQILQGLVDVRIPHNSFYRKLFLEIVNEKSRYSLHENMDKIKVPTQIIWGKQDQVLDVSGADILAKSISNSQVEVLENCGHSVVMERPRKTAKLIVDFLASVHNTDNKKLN

[3] = biological target: T2, other brain and liver SHs (CES1, FAAH) (Mus musculus, UniProt O08914); format: in vivo; conditions: for lowest oral dose with cross-reactivity with FAAH in the brain: oral gavage
T2 sequence (O08914 1-579): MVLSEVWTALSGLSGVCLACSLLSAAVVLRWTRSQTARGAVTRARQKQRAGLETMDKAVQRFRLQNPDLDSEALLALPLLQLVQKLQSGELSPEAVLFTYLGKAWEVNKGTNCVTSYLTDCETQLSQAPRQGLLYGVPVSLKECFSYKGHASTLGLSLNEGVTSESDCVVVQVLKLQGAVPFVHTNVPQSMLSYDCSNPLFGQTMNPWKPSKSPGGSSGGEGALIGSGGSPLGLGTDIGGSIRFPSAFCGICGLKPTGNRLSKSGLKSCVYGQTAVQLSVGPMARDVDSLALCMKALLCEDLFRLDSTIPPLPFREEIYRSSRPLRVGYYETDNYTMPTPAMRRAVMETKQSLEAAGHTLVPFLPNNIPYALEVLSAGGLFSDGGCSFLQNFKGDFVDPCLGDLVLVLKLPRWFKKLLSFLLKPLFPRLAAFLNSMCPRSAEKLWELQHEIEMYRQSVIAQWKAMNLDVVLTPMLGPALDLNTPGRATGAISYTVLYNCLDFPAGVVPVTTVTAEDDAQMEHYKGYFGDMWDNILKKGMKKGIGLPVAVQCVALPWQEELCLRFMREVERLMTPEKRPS
How it was run: (§2)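 Mice were dosed i.p. in 18:1:1 saline/ethanol/PEG40 (10 μL g-1) or by oral gavage in PEG300 (4 μL g-1). After 4 hr they were anaesthetised with isoflurane and killed by cervical dislocation. Brain and liver were Dounce-homogenised in PBS pH 7.5, and membrane fractions (100,000 × g pellet) were labelled with FP-rhodamine or HT-01 (1 μM, 30 min, 37 °C). Readout was SDS-PAGE with in-gel fluorescence.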

[4] = tested on: other brain and liver SHs (CES1, FAAH); format: in vivo; conditions: mouse, i.p., 4 hr, FP-Rh gels
How it was run: as §2

[5] = biological target: T3, endogenous ABHD6 (Mus musculus, UniProt Q8R2Y0); assay: gel-based competitive ABPP; format: biochemical; conditions: versus compound 1
T3 sequence (Q8R2Y0 1-336): T1 sequence (Q8R2Y0 1-336)

[6] = biological target: T1, ABHD6; assay: in vivo ABHD6 inhibition in mouse liver, gel-based competitive ABPP; conditions: 4 hr; for liver ABHD6 inhibition at 1 mg kg^-1: i.p., 1 mg kg^-1, HT-01 gels
[7] = tested on: other SHs detected in Neuro2A cells; assay: ABPP-SILAC of Neuro2A cells treated in situ: other serine hydrolases; format: cell-based, mouse; conditions: 3 nM, 4 hr
How it was run: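 Neuro2A cells were grown 10 passages in light or heavy (13C/15N Arg and Lys) SILAC DMEM with 10% dialyzed FCS and 2 mM L-glutamine. Heavy cells received test compound and light cells DMSO (4 hr, 37 °C). Soluble and membrane proteomes (2.0 mg/mL) were labeled with 10 μM FP-biotin (2 hr, 25 °C), mixed 1:1, avidin-enriched, trypsin-digested on bead (12 hr, 37 °C) and analysed by LC-MS/MS. Heavy/light ratios were taken from ≥3 unique peptides per enzyme.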

[8] = biological target: T1, ABHD6; assay: in situ ABHD6 inhibition in Neuro2A cells, gel-based competitive ABPP; format: cell-based; conditions: for potency and selectivity in cells: abstract statement; for fold more potent in situ compared to compound 1: versus compound 1
[9] = tested on: Neuro2A membrane proteome; assay: click chemistry-ABPP of Neuro2A cells treated in situ with compound 2; format: cell-based, mouse; conditions: Neuro2A cells 1 hr, click with azide-Rh
[10] = biological target: T4, Neuro2A membrane proteome (Mus musculus, UniProt Q8R2Y0); assay: as above; format: cell-based; conditions: Neuro2A cells 1 hr, click with azide-Rh
T4 sequence (Q8R2Y0 1-336): T1 sequence (Q8R2Y0 1-336)

[11] = biological target: T5, mouse brain membrane SH enzymes (Mus musculus, UniProt O08914); format: biochemical; conditions: competitive ABPP, FP-Rh
T5 sequence (O08914 1-579): T2 sequence (O08914 1-579)
How it was run: as §1

[12] = biological target: T1, ABHD6; conditions: negligible cross-reactivity with FAAH; cited from earlier work
[13] = Table 1, mouse brain membrane proteome

O=C(c1ccc(-c2ccc(-c3cn(C(=O)N4CCCCC4Cc4ccccc4)nn3)cc2)cc1)N1CCCCC1 (centres unmarked) [Compound 5]
Off-targets (10 μM) [1, 13]: none

O=C(N1CCCCC1c1ccccc1)n1cc(-c2ccc(-c3cccc(CO)c3)cc2)nn1 (centres unmarked) [Compound 9, (4-(3′-(Hydroxymethyl)-[1,1′-biphenyl]-4-yl)-1H-1,2,3-triazol-1-yl)(2-phenylpiperidin-1-yl)methanone]
brain ABHD6 inhibition ([2]; i.p., 4 hr): completely inactivated; also recorded: near-complete inactivation
lowest oral dose with cross-reactivity with FAAH in the brain [3]: 10 mg/kg
inhibition of off-target carboxylesterase-1 (CES1) in vivo [4]: inhibited
fold more potent in vitro compared to compound 1 [5]: ~10 fold
liver ABHD6 inhibition at 1 mg kg^-1 [6]: near-complete blockade; also recorded: near-complete inactivation
cross-reactivity against the ∼50 other SHs (ABPP-SILAC) [7]: < 50%
Off-targets (1 μM) ([1]; mouse brain SHs): none
Off-targets (10 μM) ([1]; Table 2, mouse brain SHs): FAAH, LYPLA1, LYPLA2
potency and selectivity in cells [8]: < 5 nM
fold more potent in situ compared to compound 1 [8]: ~5 fold

COc1ccccc1-c1ccc(-c2cn(C(=O)N3CCCCC3Cc3ccccc3)nn2)cc1 (centres unmarked) [Compound 3]
Off-targets (10 μM) [1, 13]: MGLL

O=C(O)c1cccc(-c2ccc(-c3cn(C(=O)N4CCCCC4CCc4ccccc4)nn3)cc2)c1 (centres unmarked) [Compound 22]
Off-targets (1 μM) ([1]; mouse brain SHs): none
Off-targets (10 μM) ([1]; Table 2, mouse brain SHs): FAAH

C#CCOCCCc1ccc(C2CCCCN2C(=O)n2cc(-c3ccc(-c4ccc(OC)cc4)cc3)nn2)cc1 (centres unmarked) [Compound 2]
concentrations with limited cross-reactivity (60 kDa protein, likely FAAH) [9]: 80 to 600 nM
lowest concentration at which the ∼35 kDa target (ABHD6) was detected [10]: 10 nM
concentrations cross-reactive with FAAH in mouse brain proteome [11]: 0.4 to 10 µM

O=C(N1CCCCC1c1ccccc1)n1cc(-c2ccc(-c3ccccc3CO)cc2)nn1 (centres unmarked) [Compound 8]
Off-targets (1 μM) ([1]; mouse brain SHs): none
Off-targets (10 μM) ([1]; Table 2, mouse brain SHs): FAAH, LYPLA1, LYPLA2

O=C(O)c1cccc(-c2ccc(-c3cn(C(=O)N4CCCCC4c4ccccc4)nn3)cc2)c1 (centres unmarked) [Compound 21]
Off-targets (1 μM) ([1]; mouse brain SHs): APEH, LYPLA1, and LYPLA2
Off-targets (10 μM) ([1]; Table 2, mouse brain SHs): FAAH, APEH, LYPLA1, LYPLA2

COc1ccc(-c2ccc(-c3cn(C(=O)N4CCCCC4c4ccccc4)nn3)cc2)cc1 (centres unmarked) [Compound 1]
concentration that completely inactivates ABHD6 in living cells [12]: 25 nM
Off-targets (10 μM) [1, 13]: FAAH

O=C(N1CCCCC1Cc1ccccc1)n1cc(-c2ccc(-c3cccc(CO)c3)cc2)nn1 (centres unmarked) [Compound 4]
Off-targets (10 μM) [1, 13]: none

O=C(O)c1cccc(-c2ccc(-c3cn(C(=O)N4CCCCC4Cc4ccccc4)nn3)cc2)c1 (centres unmarked) [Compound 20, 4′-(1-(2-Benzylpiperidine-1-carbonyl)-1H-1,2,3-triazol-4-yl)-[1,1′-biphenyl]-3-carboxylic acid]
brain ABHD6 inhibition ([2]; i.p., 4 hr): negligible inhibition
lowest oral dose with cross-reactivity with FAAH in the brain [3]: 10 mg/kg
fold more potent in vitro compared to compound 1 [5]: ~10 fold
liver ABHD6 inhibition at 1 mg kg^-1 [6]: near-complete blockade; also recorded: near-complete inactivation
cross-reactivity against the ∼50 other SHs (ABPP-SILAC) [7]: < 50%
Off-targets (1 μM) ([1]; mouse brain SHs): none
Off-targets (10 μM) ([1]; Table 2, mouse brain SHs): FAAH, DAGLβ
potency and selectivity in cells [8]: < 5 nM
fold more potent in situ compared to compound 1 [8]: ~5 fold

O=C(c1ccc(-c2ccc(-c3cn(C(=O)N4CCCCC4c4ccccc4)nn3)cc2)cc1)N1CCCCC1 (centres unmarked) [Compound 12]
Off-targets (1 μM) ([1]; mouse brain SHs): none
Off-targets (10 μM) ([1]; Table 2, mouse brain SHs): LYPLA1, LYPLA2

O=C(c1cccc(-c2ccc(-c3cn(C(=O)N4CCCCC4c4ccccc4)nn3)cc2)c1)N1CCCCC1 (centres unmarked) [Compound 11, (2-Phenylpiperidin-1-yl)(4-(3′-(piperidine-1-carbonyl)-[1,1′-biphenyl]-4-yl)-1H-1,2,3-triazol-1-yl)methanone]
dose to completely block ABHD6 in the brain (i.p.) ([2]; i.p., 4 hr): ~40 mg/kg
inhibition at 20 mg/kg ([2]; ip, read-out: brain ABHD6 inhibition at 20 mg kg^-1): > 70%
dose producing complete blockade of brain ABHD6 (p.o.) ([2]; p.o., PEG300, 4 hr): 40 mg/kg
cross-reactivity with FAAH in brain in vivo ([3]; i.p., 1-40 mg kg^-1, 4 hr): negligible
fold more potent in vitro compared to compound 1 [5]: ~10 fold
doses giving near-complete blockade of ABHD6 in the liver (i.p.) [6]: 5 to 10 mg/kg
cross-reactivity against the ∼50 other SHs (ABPP-SILAC) [7]: < 50%
Off-targets (1 μM) ([1]; mouse brain SHs): none
Off-targets (10 μM) ([1]; Table 2, mouse brain SHs): LYPLA1, LYPLA2
fold more potent in situ compared to compound 1 [8]: ~5 fold

NC(=O)c1ccc(-c2ccc(-c3cn(C(=O)N4CCCCC4c4ccccc4)nn3)cc2)cc1 (centres unmarked) [Compound 13]
Off-targets (1 μM) ([1]; mouse brain SHs): none
Off-targets (10 μM) ([1]; Table 2, mouse brain SHs): FAAH, LYPLA1, LYPLA2

COc1ccccc1-c1ccc(-c2cn(C(=O)N3CCCCC3c3ccccc3)nn2)cc1 (centres unmarked) [Compound 6]
Off-targets (10 μM) [1, 13]: FAAH, MGLL

O=C(N1CCCCC1c1ccccc1)n1cc(-c2ccc(-c3ccc(CO)cc3)cc2)nn1 (centres unmarked) [Compound 10]
Off-targets (1 μM) ([1]; mouse brain SHs): none
Off-targets (10 μM) ([1]; Table 2, mouse brain SHs): FAAH, LYPLA1, LYPLA2
